# Laboratory results from ChEMBL document CHEMBL2169769, “Synthesis and biological characterization of protease-activated prodrugs of doxazolidine” (J Med Chem, 2012).
# Calls of active or inactive are those of the source. The calls are words filed in the database; no cut-off is given here.
# B1: Plasminogen (Homo sapiens), P00747 (protein)
# chain: MEHKEVVLLLLLFLKSGQGEPLDDYVNTQGASLFSVTKKQLGAGSIEECAAKCEEDEEFTCRAFQYHSKEQQCVIMAENRKSSIIIRMRDVVLFEKKVYLSECKTGNGKNYRGTMSKTKNGITCQKWSSTSPHRPRFSPATHPSEGLEENYCRNPDNDPQGPWCYTTDPEKRYDYCDILECEEECMHCSGENYDGKISKTMSGLECQAWDSQSPHAHGYIPSKFPNKNLKKNYCRNPDRELRPWCFTTDPNKRWELCDIPRCTTPPPSSGPTYQCLKGTGENYRGNVAVTVSGHTCQHWSAQTPHTHNRTPENFPCKNLDENYCRNPDGKRAPWCHTTNSQVRWEYCKIPSCDSSPVSTEQLAPTAPPELTPVVQDCYHGDGQSYRGTSSTTTTGKKCQSWSSMTPHRHQKTPENYPNAGLTMNYCRNPDADKGPWCFTTDPSVRWEYCNLKKCSGTEASVVAPPPVVLLPDVETPSEEDCMFGNGKGYRGKRATTVTGTPCQDWAAQEPHRHSIFTPETNPRAGLEKNYCRNPDGDVGGPWCYTTNPRKLYDYCDVPQCAAPSFDCGKPQVEPKKCPGRVVGGCVAHPHSWPWQVSLRTRFGMHFCGGTLISPEWVLTAAHCLEKSPRPSSYKVILGAHQEVNLEPHVQEIEVSRLFLEPTRKDIALLKLSSPAVITDKVIPACLPSPNYVVADRTECFITGWGETQGTFGAGLLKEAQLPVIENKVCNRYEFLNGRVQSTELCAGHLAGGTDSCQGDSGGPLVCFEKDKYILQGVTSWGLGCARPNKPGVYVRVSRFVTWIEGVMRNN
# Tests used:
# [1] = test system: MCF7; assay: Cytotoxicity against human MCF7 cells incubated for 3 hrs measured after 3 to 4 hrs in absence of plasmin; assay type: functional, cell-based
# [2] = test system: MIA PaCa-2; assay: Cytotoxicity against human MIAPaCa2 cells incubated for 3 hrs measured after 3 to 4 hrs in absence of plasmin; assay type: functional, cell-based
# [3] = test system: COc1cccc2c1C(=O)c1c(O)c3c(c(O)c1C2=O)C[C@@](O)(C(=O)CO)C[C@@H]3O[C@H]1C[C@H]2[C@H](OCN2C(=O)OCc2ccc(NC(=O)[C@H](CCCCN)NC(=O)[C@H](Cc3ccccc3)NC(=O)[C@@H](C)NC(=O)CNC(C)=O)cc2)[C@H](C)O1; assay: Activity of human cathepsin B assessed as enzyme catalytic turnover for compound hydrolysis at 50 uM at pH 6.5 in PBS buffer containing 10 mM N-acetylcysteine by RP-HPLC
# Method in brief: (§1)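 Michaelis-Menten kinetics, substrate 10–400 µM at 37 °C. Plasmin: 0.2 U, PBS pH 7.4, 4 min. Cathepsin B: 0.08 U, PBS-NAC pH 6.5, 20 min. Quenched with equal volume ethanol, −20 °C ≥2 h, centrifuged, supernatant RP-HPLC at 480 nm. Rates (µM/min) fit by non-linear least squares; triplicates.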
# [4] = test system: COc1cccc2c1C(=O)c1c(O)c3c(c(O)c1C2=O)C[C@@](O)(C(=O)CO)C[C@@H]3O[C@H]1C[C@H]2[C@H](OCN2C(=O)OCc2ccc(NC(=O)[C@H](CCCCN)NC(=O)[C@H](Cc3ccccc3)NC(=O)[C@@H](C)NC(=O)CNC(C)=O)cc2)[C@H](C)O1; assay: Activity of human cathepsin B assessed as compound hydrolysis at 50 uM at pH 6.5 in PBS buffer containing 10 mM N-acetylcysteine by RP-HPLC; method in brief: as §1
# [5] = test system: MIA PaCa-2; assay: Cytotoxicity against human MIAPaCa2 cells incubated for 3 hrs measured after 3 to 4 hrs in presence of plasmin; assay type: functional, cell-based
# [6] = test system: MCF7; assay: Cytotoxicity against human MCF7 cells incubated for 3 hrs measured after 3 to 4 hrs in presence of plasmin; assay type: functional, cell-based
# [7] = Prodrug conversion assessed as release of human plasmin induced active dozax at 50 uM pH 7.4 in PBS by RP-HPLC; assay type: ADME; settings: buffer, pH 7.4, 50 µM
# Method in brief: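 50 µM prodrug with 1.2 µg/mL human plasmin in PBS pH 7.4 at 37 °C. Samples taken over time, ethanol-quenched, analysed by RP-HPLC at 480 nm for prodrug and dox; repeated runs fit to single-exponential association model.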
# [8] = Prodrug conversion assessed as release of active dozax in absence of plasmin at 50 uM pH 7.4 in PBS by RP-HPLC; assay type: ADME; settings: buffer, pH 7.4, 50 µM
# Method in brief: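 Enzyme-free control: 50 µM prodrug in PBS at 37 °C over 24 h, RP-HPLC monitoring dox at 480 nm.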
# [9] = substrate: COc1cccc2c1C(=O)c1c(O)c3c(c(O)c1C2=O)C[C@@](O)(C(=O)CO)C[C@@H]3O[C@H]1C[C@H]2[C@H](OCN2C(=O)OCc2ccc(NC(=O)[C@H](CCCCN)NC(=O)[C@H](Cc3ccccc3)NC(=O)[C@@H](C)NC(=O)CNC(C)=O)cc2)[C@H](C)O1; assay: Activity of human plasmin assessed as enzyme catalytic turnover for compound hydrolysis at 50 uM at pH 7.4 in PBS buffer by RP-HPLC; method in brief: as §1
# [10] = substrate: COc1cccc2c1C(=O)c1c(O)c3c(c(O)c1C2=O)C[C@@](O)(C(=O)CO)C[C@@H]3O[C@H]1C[C@H]2[C@H](OCN2C(=O)OCc2ccc(NC(=O)[C@H](CCCCN)NC(=O)[C@H](Cc3ccccc3)NC(=O)[C@@H](C)NC(=O)CNC(C)=O)cc2)[C@H](C)O1; assay: Activity of human plasmin assessed as compound hydrolysis at 50 uM at pH 7.4 in PBS buffer by RP-HPLC; method in brief: as §1
molecule,measurement,setting,value
COc1cccc2c1C(=O)c1c(O)c3c(c(O)c1C2=O)C[C@@](O)(C(=O)CO)C[C@@H]3O[C@H]1C[C@H](NC(=O)OCc2ccc(NC(=O)[C@H](CCCCN)NC(=O)[C@H](Cc3ccccc3)NC(=O)[C@@H](C)N)cc2)[C@H](O)[C@H](C)O1,IC50,[1],< 1000 nM
same,pIC50,[2],inactive
Cathepsin B (Homo sapiens) (from UniProt P07858),kcat,[3],0.49 s⁻¹
same,Km,[4],108 µM
same,Vmax,[4],1.32 µM/min
COc1cccc2c1C(=O)c1c(O)c3c(c(O)c1C2=O)C[C@@](O)(C(=O)CO)C[C@@H]3O[C@H]1C[C@H]2[C@H](OCN2C(=O)OCc2ccc(NC(=O)[C@H](CCCCN)NC(=O)[C@H](Cc3ccccc3)NC(=O)[C@@H](C)N)cc2)[C@H](C)O1.O=P(O)(O)O,Activity,[5],Active
same,Activity,[6],Active
same,pIC50,[1],Active
same,pIC50,[2],Active
same,Drug metabolism,[7],Active
same,Stability,[8],Stable
B1,kcat,[9],2.45 s⁻¹
same,Km,[10],171 µM
same,Vmax,[10],3.76 µM/min
